Measurements published in ChEMBL document CHEMBL1146041, “Synthesis and SAR of pyrrolotriazine-4-one based Eg5 inhibitors” (Bioorg Med Chem Lett, 2006).

Legend:
Assay type in all cases: ADME, organism-based
Parameters in all cases: dose 10 mg/kg
[1] = Clearance in mouse at 10 mg/kg; settings: in vivo
How it was run: (§1)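 Mice (n = 3) dosed at 10 mg/kg in 50% PEG400/50% water; pharmacokinetic parameters given as mean ± deviation.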

[2] = Volume of distribution in mouse at 10 mg/kg; settings: in vivo, read-out: Vdss; how it was run: as §1
[3] = Mean residence time in mouse at 10 mg/kg; settings: in vivo; how it was run: as §1
[4] = Half life in mouse at 10 mg/kg; settings: in vivo; how it was run: as §1

`Cc1ccc(C(=O)N(CCCN)C(c2nn3c(Cl)ccc3c(=O)n2Cc2ccccc2)C2CC2)cc1` (centres undefined) gave a clearance [1] of 0.96 L/h/kg, a Vd [2] of 5.9 L/kg and an MRT [3] of 6.5 h. For the same compound, the half-life [4] was 4.5 h.
